This note sets out measurements from ChEMBL document CHEMBL4680370, “Discovery of Novel Small-Molecule FAK Activators Promoting Mucosal Healing” (ACS Med Chem Lett, 2021).

Where “and” joins values, the source holds several entries; their conditions need not be identical. Equal values may be shown once. Calls of active or inactive are those of the source. No cut-off for these calls is given here.

The target in one data set is Focal adhesion kinase 1 (Homo sapiens) (UniProt Q05397). Briefly: Activation of FAK in human Caco-2 cells assessed as increase in FAK Tyr397 phosphorylation at 10 nM incubated for 1 hr by Western blot analysis. As to conditions: filed as activator. In kind it is cell-based. The essentials: (§1)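 Caco-2 cells were exposed to compound at 10 nM, with DMSO vehicle as control. At least eight separate experiments were run and the data pooled, reported as mean ± standard error.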
Chain of Focal adhesion kinase 1 (Homo sapiens) (Q05397 2-1052 limits assumed): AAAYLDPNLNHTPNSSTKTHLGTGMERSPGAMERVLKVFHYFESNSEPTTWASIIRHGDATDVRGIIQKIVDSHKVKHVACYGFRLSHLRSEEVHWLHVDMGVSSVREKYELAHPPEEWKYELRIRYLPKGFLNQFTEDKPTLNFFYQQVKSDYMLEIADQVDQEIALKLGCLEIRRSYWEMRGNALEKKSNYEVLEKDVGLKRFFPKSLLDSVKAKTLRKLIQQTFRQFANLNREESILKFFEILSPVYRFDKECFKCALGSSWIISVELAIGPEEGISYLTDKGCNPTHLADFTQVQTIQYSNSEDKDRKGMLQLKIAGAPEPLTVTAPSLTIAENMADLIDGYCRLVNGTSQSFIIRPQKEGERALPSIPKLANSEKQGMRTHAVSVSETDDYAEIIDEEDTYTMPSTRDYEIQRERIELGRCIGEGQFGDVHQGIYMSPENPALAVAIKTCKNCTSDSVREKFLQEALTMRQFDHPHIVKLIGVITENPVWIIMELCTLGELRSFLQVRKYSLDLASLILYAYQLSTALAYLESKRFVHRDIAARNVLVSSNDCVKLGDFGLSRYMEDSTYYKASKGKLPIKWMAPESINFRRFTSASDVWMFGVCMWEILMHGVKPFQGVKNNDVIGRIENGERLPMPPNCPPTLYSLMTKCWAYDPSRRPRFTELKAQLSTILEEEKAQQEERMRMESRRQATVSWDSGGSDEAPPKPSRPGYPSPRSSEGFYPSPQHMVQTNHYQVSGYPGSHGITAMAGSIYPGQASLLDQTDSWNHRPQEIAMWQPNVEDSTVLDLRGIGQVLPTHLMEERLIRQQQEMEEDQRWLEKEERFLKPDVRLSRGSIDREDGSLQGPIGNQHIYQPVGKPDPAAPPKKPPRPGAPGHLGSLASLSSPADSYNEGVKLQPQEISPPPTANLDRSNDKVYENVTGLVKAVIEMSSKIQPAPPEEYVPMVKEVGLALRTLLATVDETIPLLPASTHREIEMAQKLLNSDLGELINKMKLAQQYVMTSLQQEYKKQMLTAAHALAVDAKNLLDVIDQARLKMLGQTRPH
As to `O=C(Nc1cc(C(F)(F)F)ccc1N1CCOCC1)N1CCCC1c1ccncc1` (centres undefined), the outcome was Active.
As for `COc1ccc(C(CNC(=O)Nc2cc(C(F)(F)F)ccc2N2CCOCC2)N(C)C)cc1` (centres undefined), the outcome was Active.
For the compound `O=C(Nc1cc(C(F)(F)F)ccc1N1CCOCC1)N1CCCC1c1ccccc1` (centres undefined), the result was Active.
On the same count and under the same terms, next, `O=C(Nc1cc(C(F)(F)F)ccc1N1CCOCC1)N1CCCC1C1CCCCC1` (centres undefined): “Active”.

For the next data set the target is unchanged. The experiment in a line: Activation of FAK in human Caco-2 cells assessed as increase in FAK Tyr397 phosphorylation incubated for 1 hr by Western blot analysis. The class given is cell-based. As to conditions: filed as activator, dose 10-1000 nM. (In western blotting, separated proteins are transferred to a membrane and probed.)
Take `O=C(Nc1cc(C(F)(F)F)ccc1N1CCOCC1)N1CCCC1c1ccncc1` (centres undefined): the Activity entry was “Dose-dependent effect”.
Turning to `COc1ccc(C(CNC(=O)Nc2cc(C(F)(F)F)ccc2N2CCOCC2)N(C)C)cc1` (centres undefined), the Activity result is “Dose-dependent effect”.
Still for that read-out and setting: in the case of `O=C(Nc1cc(C(F)(F)F)ccc1N1CCOCC1)N1CCCC1c1ccccc1` (centres undefined) it was “Dose-dependent effect”; in that of `O=C(Nc1cc(C(F)(F)F)ccc1N1CCOCC1)N1CCCC1C1CCCCC1` (centres undefined), “Dose-dependent effect”.

A further data set concerns Caco-2. The experiment in a line: Induction of wound closure in human Caco-2 cells at 10 nM in presence of hydroxyurea measured upto 24 hrs by inverted light microscopy based wound healing assay. The class given is functional, cell-based. As to conditions: time hrs <=24.
For the compound `O=C(Nc1cc(C(F)(F)F)ccc1N1CCOCC1)N1CCCC1c1ccncc1` (centres undefined), the result was Active.
Still for that read-out and setting: next, `COc1ccc(C(CNC(=O)Nc2cc(C(F)(F)F)ccc2N2CCOCC2)N(C)C)cc1` (centres undefined): “Active”.
Same read-out and setting: in the case of `O=C(Nc1cc(C(F)(F)F)ccc1N1CCOCC1)N1CCCC1c1ccccc1` (centres undefined) it was “Active”; in that of `O=C(Nc1cc(C(F)(F)F)ccc1N1CCOCC1)N1CCCC1C1CCCCC1` (centres undefined), “Active”.

Test system in the next data set: not listed separately
Briefly: Tmax in C57BL/6 mouse at 900 ug/kg, ip measured upto 12 hrs by LC-MS/MS analysis. The class given is ADME, organism-based. As to conditions: in vivo, 0.9 mg/kg, dose 900 µg/kg. The gist of the method: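 Single intraperitoneal dose of 900 μg/kg in C57BL/6 mice. Compound was first dissolved in DMSO, then diluted in 100 μL normal saline (final DMSO 2.5% in the injected solution). Plasma concentration was followed over time after dosing.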
Usually Tmax stands for the time at which the peak concentration occurs. `O=C(Nc1cc(C(F)(F)F)ccc1N1CCOCC1)N1CCCC1c1ccncc1` (centres undefined): the Tmax was 1 h.

Test system in the next data set: not listed separately
Briefly: Toxicity in C57BL/6 mouse assessed as body weight at 900 ug/kg, ip administered for every 6 hrs for 3 days and measured on day 4 (reference value: 9.16 +/- 0.62 %). In kind it is organism-based. As to conditions: in vivo, 0.9 mg/kg, dose 900 µg/kg.
`O=C(Nc1cc(C(F)(F)F)ccc1N1CCOCC1)N1CCCC1c1ccncc1` (centres undefined): the Activity is reported as 6.33%.

The target in a further data set is Focal adhesion kinase 1 (Homo sapiens) (UniProt Q05397). Briefly: Activation of FAK in human Caco-2 cells assessed as fold increase in FAK Tyr397 phosphorylation at 10 nM incubated for 1 hr by Western blot analysis relative to control. The class given is cell-based. As to conditions: filed as activator. The gist of the method: as §1
Turning to `CN1CCN(c2ccc(C(F)(F)F)cc2NC(=O)N2CCCC2c2ccncc2)CC1` (centres undefined), the fold change (FC) came to 0.9.
The same measure, in the same setting: in the case of `O=C(Nc1cc(C(F)(F)F)ccc1N1CCOCC1)N1CCCC1c1ccncc1` (centres undefined) it was 1.5 and 1.
Still for that read-out and setting: in the case of `COc1ccc(C(CNC(=O)Nc2cc(C(F)(F)F)ccc2N2CCOCC2)N(C)C)cc1` (centres undefined) it was 1.4; in that of `O=C(Nc1cc(C(F)(F)F)ccc1N1CCOCC1)N1CCCC1c1ccccc1` (centres undefined), 1.4.
Regarding `O=C(Nc1cc(C(F)(F)F)ccc1N1CCS(=O)(=O)CC1)N1CCCC1c1ccncc1` (centres undefined), the fold change (FC) stood at 1.
Take `CC1CN(c2ccc(C(F)(F)F)cc2NC(=O)N2CCCC2c2ccncc2)CC(C)O1` (centres undefined): the fold change (FC) was found to be 1.
Same read-out and setting: in the case of `O=C(Nc1ccccc1N1CCOCC1)N1CCCC1c1ccncc1` (centres undefined) it was 1.1.
Same read-out and setting: next, `O=C(Nc1cc(C(F)(F)F)ccc1N1CCOCC1)N1CCCC1c1ccc(O)cc1` (centres undefined): 1.1; `CN(C)C(CNC(=O)Nc1cc(C(F)(F)F)ccc1N1CCOCC1)c1ccccc1` (centres undefined): 1.

A further data set relates to Mus musculus. Briefly: Antiinflammatory activity against ischemic jejunal ulcer C57BL/6J mouse model assessed as ulcer area at 900 ug/kg, ip administered for every 6 hrs for 3 days and measured on day 4 by imaging analysis (reference value: 3.26 +/- 0.47 mm2). As to conditions: dose 900 µg/kg; time 4 day.
For the compound `O=C(Nc1cc(C(F)(F)F)ccc1N1CCOCC1)N1CCCC1c1ccncc1` (centres undefined), the Activity is reported as 1.57 mm2.
